Experimental data: ChEMBL document CHEMBL1133005, “Improving the oral bioavailability of the iron chelator HBED by breaking the symmetry of the intramolecular H-bond network” (J Med Chem, 2000)
One block for each compound: values may come before it.

What was measured:
Type in all cases: physicochemical
[1] = Partition coefficient (logP); details: octanol/water
Procedure, shortened: (§1)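 Free-ligand partition coefficients are measured by the pH-metric technique. This uses two linked titrations: a normal aqueous titration, then a two-phase titration in the presence of the partition solvent.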

[2] = Evaluated for ionization constant (pKa6) by titrations performed in the presence of MeOH at a dielectric constant of 49; details: MeOH cosolvent, dielectric constant 49; read-out: pKa6
Procedure, shortened: (§2)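 Potentiometric pH titration. The electrode is calibrated with pH 7.00 phosphate buffer. A blank titration before each set standardizes the electrode by a nonlinear semiempirical equation, and readings are converted to the concentration scale pcH = −log[H+]. Runs use varying amounts of MeOH or EtOH cosolvent, and aqueous pKa values are extrapolated by the Yasuda–Shedlovsky method. Low pKa values (pH < 2) are determined by spectrophotometric titration.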

[3] = Evaluated for ionization constant (pKa4) by titrations performed in the absence of a cosolvent and at a dielectric constant of 78; details: no cosolvent; read-out: pKa4
[4] = Evaluated for ionization constant-1 (pKa1) by titrations performed in absence of a cosolvent at a dielectric constant of 78; details: no cosolvent, dielectric constant 78; read-out: pKa1; procedure, shortened: as §2
[5] = Evaluated for ionization constant (pKa2) by titrations performed in the presence of MeOH at a dielectric constant of 56; details: MeOH cosolvent, dielectric constant 56; read-out: pKa2
Procedure, shortened: (§3)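 pH-metric titration in mixed water/cosolvent media (MeOH or EtOH, depending on the ligand) at several cosolvent proportions, each proportion setting the dielectric constant. Electrode calibrated with pH 7.00 phosphate buffer and standardized after a blank titration by a nonlinear semiempirical fit. Readings were converted to pcH to give concentration-scale constants.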

[6] = Evaluated for ionization constant (pKa3) by titrations performed in the presence of MeOH at a dielectric constant of 56; details: MeOH cosolvent; read-out: pKa3; procedure, shortened: as §3
[7] = Evaluated for ionization constant (pKa5) by titrations performed using the method of Yasuda and Shedlovsky; details: read-out: pKa5; procedure, shortened: as §2
[8] = Evaluated for ionization constant (pKa3) by titrations performed in the absence of a cosolvent and at a dielectric constant of 78; details: no cosolvent; read-out: pKa3
[9] = Evaluated for ionization constant (pKa4) by titrations performed in the presence of MeOH at a dielectric constant of 49; details: MeOH cosolvent; read-out: pKa4; procedure, shortened: as §3
[10] = Partition coefficient (logP) (cyclohexane); procedure, shortened: as §1
[11] = Partition coefficient (logP) (chloroform); procedure, shortened: as §1
[12] = Evaluated for ionization constant (pKa4) by titrations performed in the presence of MeOH at a dielectric constant of 62; details: MeOH cosolvent; read-out: pKa4; procedure, shortened: as §3
[13] = Evaluated for ionization constant (pKa2) by titrations performed in the absence of cosolvent and at a dielectric constant of 78; details: no cosolvent, dielectric constant 78; read-out: pKa2
[14] = Evaluated for ionization constant (pKa6) by titrations performed using the method of Yasuda and Shedlovsky; details: read-out: pKa6; procedure, shortened: as §2
[15] = Evaluated for ionization constant (pKa3) by titrations performed using the method of Yasuda and Shedlovsky; details: read-out: pKa3
Procedure, shortened: (§4)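 Aqueous constants were extrapolated by the Yasuda–Shedlovsky method from pH-metric titrations run at several MeOH or EtOH cosolvent levels. Electrode calibrated with pH 7.00 phosphate buffer and standardized after a blank titration. Values are expressed on the pcH (-log[H+]) concentration scale.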

[16] = Evaluated for ionization constant (pKa6) by titrations performed in the presence of MeOH at a dielectric constant of 56; details: MeOH cosolvent, dielectric constant 56; read-out: pKa6; procedure, shortened: as §2
[17] = Evaluated for ionization constant (pKa6) by titrations performed in the presence of MeOH at a dielectric constant of 62; details: MeOH cosolvent, dielectric constant 62; read-out: pKa6; procedure, shortened: as §2
[18] = Evaluated for ionization constant (pKa4) by titrations performed using the method of Yasuda and Shedlovsky; details: read-out: pKa4; procedure, shortened: as §2
[19] = Evaluated for ionization constant (pKa5) by titrations performed in the presence of MeOH at a dielectric constant of 56; details: MeOH cosolvent; read-out: pKa5; procedure, shortened: as §2
[20] = Evaluated for ionization constant (pKa5) by titrations performed in the presence of MeOH at a dielectric constant of 49; details: MeOH cosolvent; read-out: pKa5; procedure, shortened: as §2
[21] = Evaluated for ionization constant (pKa3) by titrations performed in the presence of MeOH at a dielectric constant of 62; details: MeOH cosolvent; read-out: pKa3; procedure, shortened: as §3
[22] = Evaluated for ionization constant (pKa3) by titrations performed in the presence of MeOH at a dielectric constant of 49; details: MeOH cosolvent; read-out: pKa3; procedure, shortened: as §3
[23] = Evaluated for ionization constant (pKa4) by titrations performed in the presence of MeOH at a dielectric constant of 56; details: MeOH cosolvent, dielectric constant 56; read-out: pKa4; procedure, shortened: as §3
[24] = Evaluated for ionization constant (pKa5) by titrations performed in the presence of MeOH at a dielectric constant of 62; details: MeOH cosolvent; read-out: pKa5; procedure, shortened: as §2
[25] = Evaluated for ionization constant (pKa3) by titrations performed in presence of MeOH solvent at a dielectric constant of 62; details: MeOH cosolvent; read-out: pKa3; procedure, shortened: as §3
[26] = Evaluated for ionization constant (pKa4) by titrations performed in presence of MeOH solvent at a dielectric constant of 56; details: MeOH cosolvent; read-out: pKa4; procedure, shortened: as §3
[27] = Evaluated for ionization constant (pKa2) by titrations performed in absence of cosolvent and at a dielectric constant of 78; details: no cosolvent, dielectric constant 78; read-out: pKa2
[28] = Evaluated for ionization constant (pKa3) by titrations performed in presence of MeOH solvent at a dielectric constant of 49; details: MeOH cosolvent; read-out: pKa3; procedure, shortened: as §3
[29] = Evaluated for ionization constant (pKa5) by titrations performed in presence of MeOH solvent at a dielectric constant of 49; details: MeOH cosolvent; read-out: pKa5; procedure, shortened: as §2
[30] = Evaluated for ionization constant (pKa5) by titrations performed in presence of MeOH solvent at a dielectric constant of 62; details: MeOH cosolvent; read-out: pKa5; procedure, shortened: as §2
[31] = Evaluated for ionization constant (pKa2) by titrations performed in presence of MeOH solvent at a dielectric constant of 56; details: MeOH cosolvent, dielectric constant 56; read-out: pKa2; procedure, shortened: as §3
[32] = Evaluated for ionization constant (pKa5) by titrations performed in presence of MeOH solvent at a dielectric constant of 56; details: MeOH cosolvent; read-out: pKa5; procedure, shortened: as §2
[33] = Evaluated for ionization constant (pKa2) by titrations performed using method of Yasuda and Shedlovsky; details: read-out: pKa2; procedure, shortened: as §4
[34] = Evaluated for ionization constant (pKa4) by titrations performed in presence of MeOH solvent at a dielectric constant of 62; details: MeOH cosolvent; read-out: pKa4; procedure, shortened: as §3
[35] = Evaluated for ionization constant (pKa2) by titrations performed in presence of MeOH solvent at a dielectric constant of 49; details: MeOH cosolvent, dielectric constant 49; read-out: pKa2; procedure, shortened: as §3
[36] = Evaluated for ionization constant (pKa4) by titrations performed in presence of MeOH solvent at a dielectric constant of 49; details: MeOH cosolvent; read-out: pKa4; procedure, shortened: as §3
[37] = Evaluated for ionization constant (pKa3) by titrations performed in absence of cosolvent and at a dielectric constant of 78; details: no cosolvent; read-out: pKa3
[38] = Evaluated for ionization constant (pKa4) by titrations performed in presence of MeOH solvent at a dielectric constant of 78; details: MeOH cosolvent; read-out: pKa4
[39] = Evaluated for ionization constant (pKa2) by titrations performed in presence of MeOH solvent at a dielectric constant of 62; details: MeOH cosolvent, dielectric constant 62; read-out: pKa2; procedure, shortened: as §3
[40] = Evaluated for ionization constant (pKa1) by titrations performed in absence of a cosolvent at a dielectric constant of 78; details: no cosolvent, dielectric constant 78; read-out: pKa1
[41] = Evaluated for ionization constant (pKa3) by titrations performed in presence of MeOH solvent at a dielectric constant of 56; details: MeOH cosolvent; read-out: pKa3; procedure, shortened: as §3
[42] = Evaluated for ionization constant (pKa3) by titrations performed in the presence of EtOH at a dielectric constant of 63; details: EtOH cosolvent; read-out: pKa3; procedure, shortened: as §3
[43] = Evaluated for ionization constant (pKa5) by titrations performed in absence of cosolvent and at a dielectric constant of 78; details: no cosolvent; read-out: pKa5; procedure, shortened: as §2
[44] = Evaluated for ionization constant (pKa4) by titrations performed in the presence of EtOH at a dielectric constant of 63; details: EtOH cosolvent; read-out: pKa4; procedure, shortened: as §3
[45] = Evaluated for ionization constant (pKa2) by titrations performed in the presence of EtOH at a dielectric constant of 63; details: EtOH cosolvent, dielectric constant 63; read-out: pKa2; procedure, shortened: as §3
[46] = Evaluated for ionization constant (pKa4) by titrations performed in absence of cosolvent and at a dielectric constant of 78; details: no cosolvent; read-out: pKa4
[47] = Evaluated for ionization constant (pKa1) by titrations performed in absence of cosolvent and at a dielectric constant of 78; details: no cosolvent, dielectric constant 78; read-out: pKa1

- logP [1]: 0.16
- pKa [2]: 1.18
- pKa [3]: 4.61
- pKa [4]: 12.9
- pKa [5]: 12.5
- pKa [6]: 8.36
- pKa [7]: 1.62
- pKa [8]: 8.34
- pKa [9]: 4.71
- logP [10]: < -2
- logP [11]: < -2
- pKa [12]: 4.58
- pKa [13]: 11.1
- pKa [14]: 0.92
- pKa [15]: 8.36
- pKa [16]: 1.11
- pKa [17]: 1.05
- pKa [18]: 4.58
- pKa [19]: 2.34
- pKa [20]: 2.72
- pKa [21]: 8.36
- pKa [22]: 8.37
- pKa [23]: 4.57
- pKa [24]: 2.25
Compound: O=C(O)CN(CCN(CC(=O)O)Cc1ccccc1O)Cc1ccccc1O

- pKa [25]: 7.56
- pKa [26]: 2.77
- logP [1]: 0.5
- pKa [27]: 10.9
- pKa [28]: 7.41
- pKa [29]: 0.9
- pKa [7]: 1.3
- pKa [30]: 1.15
- pKa [31]: 12.1
- pKa [32]: 0.97
- pKa [33]: 11.5
- pKa [34]: 2.68
- pKa [35]: 12.2
- pKa [36]: 2.94
- logP [10]: < -2
- logP [11]: -0.29
- pKa [37]: 7.67
- pKa [15]: 7.68
- pKa [38]: 2.61
- pKa [18]: 2.49
- pKa [39]: 11.8
- pKa [40]: 12.1
- pKa [41]: 7.48
Compound: COC(=O)CN(CCN(CC(=O)[O-])Cc1ccccc1O)Cc1ccccc1O.[Na+]

- logP [1]: 1.15
- pKa [42]: 7.5
- pKa [27]: 10.9
- pKa [43]: 0.9
- logP [10]: -1.3
- logP [11]: 0.18
- pKa [44]: 2.75
- pKa [37]: 7.64
- pKa [45]: 11.4
- pKa [46]: 2.91
- pKa [47]: 12.3
Compound: CCOC(=O)CN(CCN(CC(=O)[O-])Cc1ccccc1O)Cc1ccccc1O.[Na+]
